Experimental data from ChEMBL document CHEMBL1122589 (J Med Chem, 1984).
Active and inactive are the calls of the source. The rule behind the calls is not given here.

What was measured:
[1] = system: L1210; assay: In vitro concentration required to inhibit the growth of L1210 cells in culture by 50% following a 48 hr exposure.; type: functional; conditions: Mus musculus, L1210, 48 h; read-out: ID50 (the source's name)
[2] = system: L1210; assay: Dose of drug given intraperitoneally on a qd 1-5 schedule that provides the highest ILS value in mice bearing 10E6 ip inoculated L1210 leukemia cells; type: functional, Mus musculus
Outline: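 Mice inoculated ip with 10⁶ L1210 leukemia cells; drug given ip daily on days 1-5 (qd 1-5). Optimal dose, in mg/kg/day, is the dose giving the highest increase in life span (ILS).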

[3] = system: Nucleic Acid; assay: Binding constant for DNA by ethidium bromide displacement; type: nucleic-acid assay
[4] = system: P388; assay: Dose of drug given intraperitoneally on days 1, 5, and 9 that provides the highest ILS value in mice bearing 10E6 ip inoculated P388 leukemia cells in vivo
[5] = species: Mus musculus; assay: Percentage increase in life span of drug-treated tumor bearing controls was determined; type: functional
Outline: (§1)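 Survival of drug-treated mice bearing ip-inoculated leukemia was compared with untreated tumor-bearing controls. The result is expressed as percentage increase in life span (ILS), and a value above 20% was taken as statistically significant.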

[6] = species: Mus musculus; assay: Percentage increase in life span of drug-treated tumor bearing controls was determined; IN- Inactive at the highest dose tested; type: functional, organism-based
[7] = Dissociation constant in aqueous DMF.; type: physicochemical
Outline: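 pKa obtained by UV spectroscopy in 20% aqueous DMF.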

[8] = species: Mus musculus; assay: Percentage increase in life span of drug-treated tumor bearing controls was determined no. in parentheses =no. of animals out of a 6 group that survived indefinitely; type: functional; outline: as §1
[9] = species: Mus musculus; assay: Percentage increase in life span of drug-treated tumor bearing controls was determined no. in parentheses are the animals (out of a group of 6) that survived indefinitely; type: functional; outline: as §1
[10] = system: Mus musculus; assay: Dose of drug given intraperitoneally on days 1, 5, and 9 that provides the highest ILS value in mice bearing 10E6 ip inoculated P388 leukemia cells in vivo
[11] = system: L1210; assay: Potency against L1210 leukemia cells in culture in vitro according to the NCI protocols Nanomolar concentration required to inhibit the growth of L1210 cells in culture by 50% following a 48 hr exposure; type: functional; conditions: Mus musculus, L1210, 48 h; read-out: ID50 (the source's name)
Outline: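 L1210 leukaemia cells were grown in culture and exposed to drug for 48 h. The value is the drug concentration giving 50% growth inhibition, expressed in nanomolar.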

For `CS(=O)(=O)Nc1ccc(Nc2c3ccccc3nc3ccccc23)c(Cl)c1`, the IC50 [1] was 1300 nM, the OD [2] was >500 mg/kg and the Log K [3] was 5.45.
With `CS(=O)(=O)Nc1ccc(Nc2c3ccccc3nc3ccccc23)c(NCC(O)CO)c1` (stereo unspecified) the IC50 [1] was 219 nM, the OD [4] was 45 mg/kg and the Log K [3] was 6.71. For the same compound, the ILS [5] was 84%.
With `CS(=O)(=O)Nc1ccc(Nc2c3ccccc3nc3ccccc23)c([N+](=O)[O-])c1` the IC50 [1] was 9000 nM, the OD [2] was >500 mg/kg and the Log K [3] was 5.61. For the same compound, the ILS [6] was “inactive”.
`CCN(CC)c1cc(NS(C)(=O)=O)ccc1Nc1c2ccccc2nc2ccccc12` gave an IC50 [1] of 4600 nM, an OD [4] of 100 mg/kg and a Log K [3] of 5.35.
In the case of `CC(C)Oc1cc(NS(C)(=O)=O)ccc1N=c1c2ccccc2[nH]c2ccccc12`, the IC50 [1] is reported as > 1700 nM, the OD [2] is reported as >500 mg/kg and the Log K [3] is reported as 5.17. For the same compound, the pKa [7] was 7.51.
In the case of `CS(=O)(=O)Nc1ccc(Nc2c3ccccc3nc3ccccc23)c(N2CCOCC2)c1`, the IC50 [1] is reported as > 1600 nM, the OD [4] is reported as 100 mg/kg and the Log K [3] is reported as 5.26.
With `CCCCCCCS(=O)(=O)Nc1ccc(Nc2c3ccccc3nc3ccccc23)c(NC)c1` the IC50 [1] was 397 nM, the OD [4] was 45 mg/kg and the Log K [3] was 6.44. The ILS [5] was 47%.
In the case of `CCCCCCNc1cc(NS(C)(=O)=O)ccc1Nc1c2ccccc2nc2ccccc12`, the IC50 [1] is reported as 136 nM, the OD [4] is reported as 60 mg/kg and the Log K [3] is reported as 6.36.
With `CC(=O)NNc1cc(NS(C)(=O)=O)ccc1Nc1c2ccccc2nc2ccccc12` the IC50 [1] was > 1500 nM and the Log K [3] was 5.89.
For `CN(CCO)c1cc(NS(C)(=O)=O)ccc1Nc1c2ccccc2nc2ccccc12`, the IC50 [1] was 1400 nM, the OD [4] was 100 mg/kg and the Log K [3] was 5.52. It also gave an ILS [8] of 100%.
Compound `CCCS(=O)(=O)Nc1ccc(Nc2c3ccccc3nc3ccccc23)c(NC)c1` has an IC50 [1] of 86 nM, an OD [4] of 20 mg/kg and a Log K [3] of 6.61. The ILS [5] was 73%.
For `CS(=O)(=O)Nc1ccc(Nc2c3ccccc3nc3ccccc23)c(NCCO)c1`, the IC50 [1] was 86 nM, the OD [4] was 45 mg/kg and the Log K [3] was 6.49. For the same compound, the ILS [5] was 89%.
For `Cc1cc(NS(C)(=O)=O)ccc1Nc1c2ccccc2nc2ccccc12`, the IC50 [1] was 120 nM, the OD [2] was 97 mg/kg and the Log K [3] was 5.74. For the same compound, the ILS [5] was 106%.
With `CS(=O)(=O)Nc1ccc(Nc2c3ccccc3nc3ccccc23)c(F)c1` the IC50 [1] was 800 nM, the OD [2] was >500 mg/kg and the Log K [3] was 5.65. It also gave a pKa [7] of 6.62.
`COc1cc(NS(C)(=O)=O)ccc1Nc1c2ccccc2nc2ccccc12` [AMSACRINE] showed an OD [2] of 6.7 mg/kg, a Log K [3] of 5.57 and an ILS [5] of 114%.
In the case of `CCS(=O)(=O)Nc1ccc(Nc2c3ccccc3nc3ccccc23)c(NC)c1`, the IC50 [1] is reported as 43 nM, the OD [4] is reported as 13.3 mg/kg and the Log K [3] is reported as 6.62. For the same compound, the ILS [5] was 99%.
For `CS(=O)(=O)Nc1ccc(Nc2c3ccccc3nc3ccccc23)c(N2CCCC2)c1`, the IC50 [1] was 1300 nM, the OD [4] was 45 mg/kg and the Log K [3] was 5.49.
Compound `CCCCCCCNc1cc(NS(C)(=O)=O)ccc1Nc1c2ccccc2nc2ccccc12` has an IC50 [1] of 181 nM, an OD [4] of 45 mg/kg and a Log K [3] of 6.54.
For `CS(=O)(=O)Nc1ccc(Nc2c3ccccc3nc3ccccc23)c(OCCO)c1`, the IC50 [1] was > 1700 nM, the OD [2] was 62.5 mg/kg and the Log K [3] was 5.91. For the same compound, the pKa [7] was 7.53 and the ILS [5] was 67%.
For `CS(=O)(=O)Nc1ccc(Nc2c3ccccc3nc3ccccc23)cc1`, the IC50 [1] was 35 nM, the OD [2] was 45 mg/kg and the ILS [5] was 107%.
For `CCCCNc1cc(NS(C)(=O)=O)ccc1Nc1c2ccccc2nc2ccccc12`, the IC50 [1] was 185 nM, the OD [4] was 45 mg/kg and the Log K [3] was 6.36.
For `CNc1cc(NS(C)(=O)=O)ccc1Nc1c2ccccc2nc2ccccc12`, the IC50 [1] was 71 nM, the ILS [9] was 152% and the Log K [3] was 6.42. For the same compound, the OD [10] was 13.3 mg/kg.
`CCOc1cc(NS(C)(=O)=O)ccc1Nc1c2ccccc2nc2ccccc12` showed an IC50 [1] of 600 nM, an OD [2] of 250 mg/kg and a Log K [3] of 5.68. It also gave a pKa [7] of 7.55 and an ILS [5] of 29%.
`CCCCS(=O)(=O)Nc1ccc(Nc2c3ccccc3nc3ccccc23)c(NC)c1` gave an IC50 [1] of 102 nM, an OD [4] of 45 mg/kg and a Log K [3] of 6.66. For the same compound, the ILS [5] was 67%.
For `CS(=O)(=O)Nc1ccc(Nc2c3ccccc3nc3ccccc23)c(N)c1`, the IC50 [1] was 1200 nM, the OD [2] was 45 mg/kg and the Log K [3] was 6.28. For the same compound, the ILS [5] was 106%.
`CCCCCCS(=O)(=O)Nc1ccc(Nc2c3ccccc3nc3ccccc23)c(NC)c1` gave an IC50 [1] of 443 nM, an OD [4] of 100 mg/kg and a Log K [3] of 6.41. For the same compound, the ILS [5] was 36%.
Work on `CCCCCS(=O)(=O)Nc1ccc(Nc2c3ccccc3nc3ccccc23)c(NC)c1` yielded an IC50 [1] of 144 nM, an OD [4] of 20 mg/kg and a Log K [3] of 6.58. It also gave an ILS [5] of 61%.
`CS(=O)(=O)Nc1ccc(Nc2c3ccccc3nc3ccccc23)c(O)c1` gave an IC50 [1] of 4000 nM, an OD [2] of 25 mg/kg and a Log K [3] of 5.53. The pKa [7] was 7.56 and the ILS [5] was 88%.
With `CN(C)c1cc(NS(C)(=O)=O)ccc1Nc1c2ccccc2nc2ccccc12` the OD [4] was 166 mg/kg and the ILS [8] was 210%.
With `CCNc1cc(NS(C)(=O)=O)ccc1Nc1c2ccccc2nc2ccccc12` the IC50 [1] was 229 nM, the OD [4] was 45 mg/kg and the Log K [3] was 6.54. For the same compound, the ILS [5] was 69%.
With `CCCNc1cc(NS(C)(=O)=O)ccc1Nc1c2ccccc2nc2ccccc12` the IC50 [1] was 286 nM, the OD [4] was 66 mg/kg and the Log K [3] was 6.57.
Work on `CS(=O)(=O)Nc1ccc(Nc2c3ccccc3nc3ccccc23)c(NC2CCCCC2)c1` yielded an IC50 [1] of 470 nM, an OD [4] of 45 mg/kg and a Log K [3] of 6.3.
With `CCCCCCCCS(=O)(=O)Nc1ccc(Nc2c3ccccc3nc3ccccc23)c(NC)c1` the IC50 [1] was 217 nM, the OD [4] was 30 mg/kg and the Log K [3] was 6.51. For the same compound, the ILS [5] was 42%.
Work on `CCCCCNc1cc(NS(C)(=O)=O)ccc1Nc1c2ccccc2nc2ccccc12` yielded an IC50 [11] of 117 nM, an OD [4] of 30 mg/kg and a Log K [3] of 6.42.
For `CS(=O)(=O)Nc1ccc(Nc2c3ccccc3nc3ccccc23)c(N2CCCCC2)c1`, the IC50 [1] was > 1600 nM, the OD [4] was 100 mg/kg and the Log K [3] was 5.69.
